{"data": "Measured values gathered from unrelated publications", "MAL12": "Alpha-glucosidase MAL12 (MAL12, Saccharomyces cerevisiae S288c, UniProt P53341)", "BUB1": "Mitotic checkpoint serine/threonine-protein kinase BUB1 (BUB1, Homo sapiens, UniProt O43683)", "MAP3K7": "Mitogen-activated protein kinase kinase kinase 7 (MAP3K7, Homo sapiens, UniProt O43318)", "note": "Each line is one published result; the experiments were not run side by side."}
{"Structure (SMILES)": "CCCCC(=O)Nc1ccc(-c2ccc3ncn(CCC)c(=O)c3c2)cn1", "target": "Serine/threonine-protein kinase tousled-like 2 (TLK2, Homo sapiens, UniProt Q86UE8)", "test": "binding, competition with immobilised ligand", "conditions": "0.5 µM", "measurement": "remaining binding", "value": "87%"}
{"Structure (SMILES)": "COc1ccc2oc(-c3ccc4nc(N)oc4c3)c/c(=N\\c3ccccc3NC(=O)CCN)c2c1", "target": "Bone morphogenetic protein receptor type-1B (BMPR1B, Homo sapiens, UniProt O00238)", "test": "binding", "conditions": "1 µM", "measurement": "remaining binding", "value": "99%"}
{"Structure (SMILES)": "Nc1ncnc2c1ncn2[C@@H]1O[C@H](COP(=O)(O)OP(=O)(O)OP(=O)(O)O)[C@@H](O)[C@H]1O", "target": "Hexokinase HKDC1 (Homo sapiens, UniProt Q2TB90)", "test": "enzyme activity, substrate", "conditions": "pH 8", "measurement": "Km", "value": "410 µM"}
{"Structure (SMILES)": "CC(=O)ON=C1C=CC(=C(C#N)c2ccccc2)C=C1", "target": "Glycogen synthase kinase 3 (Plasmodium falciparum, UniProt O77344)", "test": "enzyme activity, inhibitor, ADP detection", "conditions": "20 µM", "measurement": "activity vs control", "value": "89%"}
{"Structure (SMILES)": "COc1cc2c3c(c1OC)-c1c(OC)ccc(NC(C)=O)c1CC3N(C)CC2 (stereo not shown)", "target": "Alpha-1A adrenergic receptor (ADRA1A, Homo sapiens, UniProt P35348)", "test": "ligand displacement, radioligand", "conditions": "10 µM", "measurement": "inhibition", "value": "10%"}
{"Structure (SMILES)": "O=c1c(O)c(-c2ccc(O)cc2)oc2cc(O)cc(O)c12", "target": "MAL12", "test": "enzyme activity, inhibitor, absorbance", "conditions": "50 µM", "measurement": "inhibition", "value": "39.8%"}
{"Structure (SMILES)": "C#Cc1cc(-c2cc(Nc3nc(N[C@@H](C)c4ccc(F)cn4)ncc3Cl)n[nH]2)ccc1C=O", "target": "BUB1", "test": "enzyme activity, inhibitor", "conditions": "0.2 µM", "measurement": "inhibition", "value": "35%"}
{"Structure (SMILES)": "CS(=O)(=NC#N)c1ccccc1Nc1nc(Nc2ccnc(CO)c2)ncc1Cl (stereo not shown)", "target": "MAP3K7", "test": "enzyme activity, inhibitor", "conditions": "1 µM", "measurement": "remaining activity", "value": "80.5%"}
{"Structure (SMILES)": "O=c1cc(-c2ccc(O)c(O)c2)oc2c(Br)c(O)c(Br)c(O)c12", "target": "MAL12", "test": "enzyme activity, inhibitor, absorbance", "conditions": "50 µM", "measurement": "inhibition", "value": "95.1%"}
{"Structure (SMILES)": "CNC(=O)c1ccccc1Nc1nc(Nc2ccc(CO)nc2)ncc1Cl", "target": "MAP3K7", "test": "enzyme activity, inhibitor", "conditions": "1 µM", "measurement": "remaining activity", "value": "64.9%"}
{"Structure (SMILES)": "C1=C/COCc2cc(ccc2OCCN2CCCC2)Nc2nccc(n2)-c2cccc(c2)COC/1", "target": "BUB1", "test": "binding", "conditions": "0.1 µM", "measurement": "remaining binding", "value": "91%"}
{"Structure (SMILES)": "O=C1C[C@@H](c2ccc(O)cc2)Oc2cc(O)cc(O)c21", "target": "MAL12", "test": "enzyme activity, inhibitor, absorbance", "conditions": "50 µM", "measurement": "inhibition", "value": "26.5%"}
{"Structure (SMILES)": "C#Cc1cnc(Nc2ccnc(CO)c2)nc1Nc1ccccc1S(C)(=O)=NC#N (stereo not shown)", "target": "MAP3K7", "test": "enzyme activity, inhibitor", "conditions": "1 µM", "measurement": "remaining activity", "value": "78.9%"}
